Test results taken from ChEMBL document CHEMBL2176916, “Mimicking the intramolecular hydrogen bond: synthesis, biological evaluation, and molecular modeling of benzoxazines and quinazolines as potential antimalarial agents” (J Med Chem, 2012).
Values after ≈ are worked out from the molar mass of the structure shown. Active and inactive are the calls of the source. The rule behind the calls is not given here.

Tests used:
[1] = target: T1, Chloroquine resistance transporter (Plasmodium falciparum, UniProt Q9N623); assay: Inhibition of chloroquine-resistant Plasmodium falciparum Dd2 CRT expressed in Xenopus laevis oocytes assessed as reduction in [3H]-chloroquine uptake after 1.5 to 2 hrs
T1 sequence (Q9N623 whole entry): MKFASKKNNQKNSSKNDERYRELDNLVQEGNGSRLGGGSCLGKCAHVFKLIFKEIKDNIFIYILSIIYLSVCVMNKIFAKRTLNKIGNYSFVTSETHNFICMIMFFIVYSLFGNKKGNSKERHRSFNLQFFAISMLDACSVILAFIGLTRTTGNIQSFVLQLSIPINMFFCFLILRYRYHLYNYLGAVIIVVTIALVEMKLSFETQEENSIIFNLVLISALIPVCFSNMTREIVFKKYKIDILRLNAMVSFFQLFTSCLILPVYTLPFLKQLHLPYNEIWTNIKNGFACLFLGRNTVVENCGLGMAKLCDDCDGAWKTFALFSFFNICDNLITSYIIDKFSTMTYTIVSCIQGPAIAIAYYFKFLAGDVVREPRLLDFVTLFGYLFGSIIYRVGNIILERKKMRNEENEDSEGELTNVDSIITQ

[2] = Cytotoxicity against human HepG2 cells assessed as cell viability after 24 hrs by neutral red uptake assay; type: cell-based; conditions: read-out: TC50
In short: (§1)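 NIH3T3 cells grown in DMEM and HepG2 in EMEM, both with 10% FCS, glutamine/penicillin/streptomycin and non-essential amino acids, 37 °C, 5% CO₂. Cells trypsinized at confluence and resuspended. Viability by neutral red uptake after 24 h exposure. Student's t test, p < 0.05.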

[3] = Cytotoxicity against mouse NIH/3T3 cells assessed as cell viability after 24 hrs by neutral red uptake assay; type: cell-based, NIH3T3; conditions: read-out: TC50; in short: as §1
[4] = Aqueous solubility of the compound in water at pH 3 after 24 hrs; type: physicochemical
In short: (§2)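 Prepared from 10 mM DMSO stock as 250 μM in 50 mM acetic acid (pH 3) or 50 mM ammonium acetate (pH 7.4), 2.5% DMSO final, in filter plates. Filtrate diluted 1:2 and run on UPLC/UV/TOF-MS at 254 nm. Solubility from sample UV area versus a 250 μM standard in acetonitrile/buffer.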

Oryctolagus cuniculus = organism: Oryctolagus cuniculus; assay: Inhibition of rabbit kidney Na+/K+ ATPase hydrolytic activity assessed as inorganic phosphate production at 10 uM by malachite green staining-based colorimetric assay
In short: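 Na⁺,K⁺-ATPase membrane fragments prepared from rabbit kidney outer medulla and used at about 1 μg/mL protein. Buffer: 25 mM MOPS pH 7.0, 100 mM NaCl, 20 mM KCl, 3 mM MgCl₂. Test agent at 10 μM, with ouabain as reference. Pi release measured by malachite green colorimetry.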

Plasmodium berghei [5] = assay: Antiplasmodium activity against chloroquine-sensitive Plasmodium berghei ANKA infected in BALB/c mouse assessed as decrease in parasitemia administered as po until day 4 measured 24 hrs post last dose by Giemsa staining; type: functional
In short: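 P. berghei ANKA in female 5-week-old BALB/c mice (19 g), infected ip with 2 × 10⁷ parasitized erythrocytes. Fresh aqueous stocks (100 mg/mL) diluted 1.5-fold to give 6−7 doses from 4.4 to 50 mg/kg, given once daily by oral gavage starting 4 h post-infection through day 4. Parasitemia read from Giemsa tail-blood smears 24 h after last dose. ED50 from four-parameter logistic fit.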

CYP3A4 = assay: Metabolic stability in human liver microsomes assessed as compound ramining after 1 hr in presence of human recombinant CYP3A4; type: ADME, Microsome; conditions: in the assay text read “assessed” for “in human liver microsomes assessed”, read-out: Stability
In short: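 Substrate at 1 μM final (0.25% organic solvent) incubated 1 h at 37 °C with recombinant hCYP3A4 (20 pmol/mL), with or without NADPH regenerating system. Stopped with acetonitrile. Result is % remaining from MS peak area with NADPH relative to without. CV typically within 10%.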

[6] = target: T2, Chloroquine resistance transporter (Plasmodium falciparum) (UniProt Q9N623); assay: Inhibition of chloroquine-resistant Plasmodium falciparum Dd2 CRT expressed in Xenopus laevis oocytes assessed as reduction in [3H]-chloroquine uptake at 100 uM after 1.5 to 2 hrs; type: cell-based; conditions: Oocyte
T2 sequence (whole entry): T1 sequence (Q9N623 whole entry)
In short: (§3)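 Oocytes injected with Dd2 or D10 PfCRT cRNA (20 ng per oocyte). Compound at 100 μM extracellular. [³H]CQ (0.3 μM) uptake measured 3−5 days post-injection over 1.5−2 h at 27.5 °C, in pH 6.0 medium containing 15 μM unlabeled CQ. 10 oocytes per treatment, five experiments. Compared by ANOVA with Tukey's test.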

[7] = Chemical stability of the compound at pH 2 at 37 degC measured for 24 hrs by NMR analysis; type: physicochemical; conditions: buffer, pH 2, 24 h
Plasmodium falciparum [8] = assay: Antiplasmodial activity against chloroquine-resistant Plasmodium falciparum W2 infected in human RBCs after 72 hrs by parasite lactate dehydrogenase assay; type: functional, organism-based; conditions: W2, 72 h
In short: (§4)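 Asynchronous cultures (parasitemia 1−1.5%, 1% final hematocrit) in human type A-positive RBCs, RPMI 1640 with 1% AlbuMax, hypoxanthine, Hepes and glutamine. Exposed to serial dilutions (DMSO <1% final) for 72 h at 37 °C under 1% O₂/5% CO₂/94% N₂. Growth read as pLDH activity at OD₆₅₀ (modified Makler method).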

[9] = target: T2, Chloroquine resistance transporter (Plasmodium falciparum); assay: Inhibition of chloroquine-sensitive Plasmodium falciparum D10 CRT expressed in Xenopus laevis oocytes assessed as [3H]-chloroquine uptake at 100 uM after 1.5 to 2 hrs; type: cell-based; conditions: Oocyte; in short: as §3
[10] = Aqueous solubility of the compound in water at pH 7.4 after 24 hrs; type: physicochemical; in short: as §2
[11] = Chemical stability of the compound at pH 7.4 at 37 degC measured for 24 hrs by NMR analysis; type: physicochemical; conditions: buffer, pH 7.4, 24 h
Plasmodium falciparum [12] = assay: Antiplasmodial activity against chloroquine-sensitive Plasmodium falciparum D10 infected in human RBCs after 72 hrs by parasite lactate dehydrogenase assay; type: functional, organism-based; conditions: D10, 72 h; in short: as §4
Plasmodium falciparum [13] = assay: Resistant index, ratio of IC50 for chloroquine-resistant Plasmodium falciparum W2 to IC50 for chloroquine-sensitive Plasmodium falciparum D10; type: functional
[14] = Chemical stability in DMSO/D2O mixture solution at 25 degC by NMR analysis; type: physicochemical
[15] = Chemical stability of the compound at pH 2 at 37 degC after 1 hr by NMR analysis; type: physicochemical; conditions: buffer, pH 2, 1 h
[16] = Chemical stability of the compound at pH 7.4 at 37 degC by NMR analysis; type: physicochemical; conditions: buffer
Plasmodium berghei [17] = assay: Antiplasmodium activity against chloroquine-sensitive Plasmodium berghei ANKA infected in BALB/c mouse assessed as decrease in parasitemia at 50 mg/kg, ip administered until day 4 measured 24 hrs post last dose by Giemsa staining; type: functional, organism-based; set-up: dose 50 mg/kg
In short: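 Peters 4-day test, P. berghei ANKA, female 5-week-old BALB/c mice infected ip with 2 × 10⁷ parasitized erythrocytes. Single group of six mice given 50 mg/kg ip daily, starting 4 h post-infection through day 4. Parasitemia counted on Giemsa tail-blood smears 24 h after final treatment.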

[18] = target: Potassium voltage-gated channel subfamily H member 2 (Rattus norvegicus); assay: Inhibition of rat ERG after 2 to 3 days by patch clamp assay
[19] = Chemical stability of the compound at pH 7.4; type: physicochemical; conditions: buffer
[20] = Intrinsic clearance in rat liver microsomes at 1 uM; type: ADME, Microsome; conditions: read-out: CLH
In short: (§5)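 Substrate at 1 μM with 0.2 mg/mL mouse or rat liver microsomal protein in 100 mM phosphate, pH 7.4. Reaction started with NADPH regenerating system (1 mM NADPH, 10 mM G6P, 0.4 U/mL G6PDH) and stopped with acetonitrile at intervals over 0−45 min, in duplicate. HPLC-MS depletion fitted monoexponentially; Clint = k × V/P.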

[21] = Intrinsic clearance in mouse liver microsomes at 1 uM; type: ADME, Microsome; conditions: read-out: CLH; in short: as §5

SMILES | CC50 at 24 h [2] [nM] | CC50 at 24 h [3] [nM] | IC50 (Plasmodium falciparum [8]) [nM] | IC50 (Plasmodium falciparum [12]) [nM] | Ratio IC50 (Plasmodium falciparum [13]) | further results
CC(C)(C)NC(=O)[C@@H]1C[C@@H]2CCCC[C@@H]2CN1C[C@@H](O)[C@H](Cc1ccccc1)NC(=O)[C@H](CC(N)=O)NC(=O)c1ccc2ccccc2n1 | – | – | – | – | – | IC50 [1]: 13000 nM
CCN(CC)CCCC(C)Nc1ccnc2cc(Cl)ccc12 (configuration not stated) [CHLOROQUINE] | 31000 | > 80000 | – | – | – | –
Clc1ccc2c(Nc3ccc4c(c3)NCN(Cc3ccccc3)C4)ccnc2c1 | 25000 | 40000 | 67 | 53 | – | solubility at 24 h [4]: 122 µM (≈ 48.9 µg/mL); inhibition (Oryctolagus cuniculus): 35%; ED50 (Plasmodium berghei [5]): 15.7 mg/kg; remaining at 1 h (CYP3A4): 18%; inhibition [6]: Active; IC50 [1]: 228000 nM; Stability [7]: Stable; inhibition [9]: inactive; solubility ([10]; buffer, pH 7.4, 24 h, BLD = below limit of detection): BLD; Stability [11]: Stable
O=c1c2ccc(Nc3ccnc4cc(Cl)ccc34)cc2ncn1Cc1ccc(CN2CCCC2)cc1 | – | – | 83 | 31 | 2.7 | –
C[C@@H]1O[C@@H](O[C@H]2C[C@@H](O)[C@]3(CO)[C@H]4[C@H](O)C[C@]5(C)[C@@H](C6=CC(=O)OC6)CC[C@]5(O)[C@@H]4CC[C@]3(O)C2)[C@H](O)[C@H](O)[C@H]1O | – | – | – | – | – | inhibition (Oryctolagus cuniculus): Active
O=C1c2ccc(Nc3ccnc4cc(Cl)ccc34)cc2NCN1Cc1ccccc1 | – | – | > 1000 | > 1000 | – | –
CCn1cnc2cc(Nc3ccnc4cc(Cl)ccc34)ccc2c1=O | – | – | > 1000 | > 1000 | – | –
O=c1c2ccc(Nc3ccnc4cc(Cl)ccc34)cc2ncn1Cc1ccccc1 | – | – | > 1000 | > 1000 | – | –
CCN1CNc2cc(Nc3ccnc4cc(Cl)ccc34)ccc2C1 | – | – | 60 | 11 | 5.4 | Stability [7]: Stable; Stability [11]: Stable
Clc1ccc2c(Nc3ccc4c(c3)OCN(Cc3ccccc3)C4)ccnc2c1 | 15000 | 40000 | 31 | 38 | 0.8 | Stability [14]: Stable; Stability [15]: Unstable; Stability [16]: Stable
CCCn1cnc2cc(Nc3ccnc4cc(Cl)ccc34)ccc2c1=O | – | – | > 1000 | > 1000 | – | –
CCN1COc2cc(Nc3ccnc4cc(Cl)ccc34)ccc2C1 | 6000 | 29000 | 72 | 23 | 3.1 | Stability [14]: Stable; Stability [15]: Unstable; Activity (Plasmodium berghei [17]): Active; Stability [16]: Stable
CCN(CC)Cc1ccc(Nc2ccnc3cc(Cl)ccc23)cc1O [ISOQUINE] | – | – | 31 | 27 | 1.1 | –
CCN(CC)Cc1cc(Nc2ccnc3cc(Cl)ccc23)ccc1O.Cl | – | – | 19 | 25 | 0.7 | –
CCCN1COc2cc(Nc3ccnc4cc(Cl)ccc34)ccc2C1 | – | – | 40 | 21 | 2 | Stability [14]: Stable; Stability [15]: Unstable; Stability [16]: Stable
CCCN1CNc2cc(Nc3ccnc4cc(Cl)ccc34)ccc2C1 | 5700 | 17000 | 53 | 21 | 2.5 | solubility at 24 h [4]: 231 µM (≈ 81.5 µg/mL); inhibition (Oryctolagus cuniculus): 35%; IC50 [18]: 22 nM; inhibition (INH) ([18]; rat): Dose-dependent effect; Stability [19]: 100%; ED50 (Plasmodium berghei [5]): 8.74 mg/kg; remaining at 1 h (CYP3A4): 43%; inhibition [6]: Active; Stability [7]: Stable; microsomal CLint at 1 µM [20]: 121 µL/min/mg; inhibition [9]: inactive; solubility at 24 h ([10]; water, pH 7.4): 53 µM (≈ 18.7 µg/mL); Stability [11]: Stable; microsomal CLint at 1 µM [21]: 219 µL/min/mg
